# L major viab: reduces viability of Leishmania major promastigotes; resazurin fluorescence viability; inhibition, % at 10 µM; 200,000 tested, 9% active; AID 1063; in the data active = inhibition above about 50%;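 note: promastigotes grown with compound for 44 hours at 28 °C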
# T cruzi repl: blocks replication of Trypanosoma cruzi; T. cruzi beta-gal in NIH3T3, luminescence, 90 h; inhibition, % (concentration not given with the values); 300,000 tested, 1.4% active;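 active = mean inhibition across valid replicates above about 55%, limit read from the data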;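 note: signal also drops with host cell toxicity which is not excluded here; 0% = plate median of DMSO wells and 100% = zero luminescence signal; higher percent means less beta-gal luminescence so fewer parasites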
#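 System: NIH/3T3 fibroblasts plus reporter T. cruzi. Medium: DMEM plus 2% FBS. Probe or stimulus: 5000 reporter trypomastigotes per well. Compound: single 50 nL compound addition per well in DMSO. Incubation: co-culture of at least 90 h after 3 h attachment. Detection: GalScreen β-gal luminescence, detergent lysis, 60 min. Evaluation: parasite load inhibition, %.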
# HSF1 activator: increases HSF-1 driven luciferase reporter signal; NIH3T3-HGL HSF-1 luciferase reporter, MG132, 8 h; 100% = twice DMSO control signal; activation, % at 9 µM; 300,000 tested, 1.7% active;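 active = mean replicate activation of at least 50% with a set share of replicates each reaching 50%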;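 note: 0% = median of the neutral control wells and 100% = twice that signal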
# HSF1 inhib: HSF1 inhibition | NIH3T3-HGL HSE-luciferase, MG132-induced, luminescence 8 h; stronger effect = lower value | activity change, negative = inhibition, % at 7.5 µM (by protocol) | 300,000 tested, 0.77% active | AID 2098;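 active = more than half of replicate wells show activity change below -50%, luminescence cut by over half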;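 note: luciferase reports HSF-1 transcriptional activity via heat shock element; 0% = median of DMSO wells and -100% = zero luminescence signal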
# Hsp70 activator: Hsp70 transcriptional activation, primary screen; HeLa Hsp70 promoter luciferase reporter, luminescence; scaled: vehicle 0, proteasome-inhibitor control 100%; activation, % at 10 µM; 200,000 tested, 0.04% active; AID 1203;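 active = activation above the mean across all tested compounds plus 3 SD, cutoff set per campaign, cut at about 5.5% in these data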;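 note: 100% = MG132 at 30 µM as the positive control and 0% = DMSO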
# Active calls of the source: *; ? = inconclusive; . = no result shown. The entries come from a sample that favours hits as a whole.
SMILES,L major viab,T cruzi repl,HSF1 activator,HSF1 inhib,Hsp70 activator
CCc1ccc2[nH]c(=O)c(CN(Cc3ccccc3OC)Cc3nnnn3Cc3ccco3)cc2c1,99*,39,44,35,1
CCOC(=O)c1sc(Nc2ccccc2)nc1C,1,-12,35,20,0
O=C(CCCc1ccccc1)NCCc1ccc(F)cc1,.,3,35,-3,.
COCCNC(=O)CCn1c(=O)oc2ccccc21,70*,-9,-18,-5,0
CC1CN(C(=O)N2CCCCC2)CCN1C(=O)N1CCCCC1 (stereo not given),-6,-10,-9,6,-1
CCOc1cc(C)c(Cl)cc1S(=O)(=O)n1ccnc1,92*,72*,-9,1,0
O=C(CSc1nc(Nc2ccccc2)nc(N2CCOCC2)n1)Nc1cccc([N+](=O)[O-])c1,.,46,17,18,.
Cc1ccc(OCC(O)Cn2c(=N)n(CCN3CCCCC3)c3ccccc32)cc1 (stereo not given),100*,73*,-10,-3,0
Cc1[nH]c2ccccc2c1C(c1ccncc1)N1CCN(c2ccccc2F)CC1 (stereo not given),51*,14,-5,-2,0
O=C(NCCCl)Nc1ccccc1OCCOc1ccccc1NC(=O)NCCCl,.,20,4,-6,.
O=C1Nc2ccccc2N(O)N1c1ccc(S(=O)(=O)N2CCOCC2)cc1,-3,-8,-6,1,0
Fc1ccc(F)c(C2=NNC(=Nc3ccccc3F)SC2)c1,-3,-1,81*,31,0
CCCCCN(C(=O)CCC(=O)OCc1ccccc1F)c1c(N)n(CCCC)c(=O)[nH]c1=O,.,9,6,-1,.
COc1cccc(CN(C)C(=S)Nc2ccc(C)c(C)c2)c1,-5,-13,-13,3,0
Cc1oc2c(Cl)c(Cl)c(O)c(CN(C)C)c2c1C(=O)c1ccc(Cl)cc1,.,-5,-14,-17,.
CC(C)(C)c1ccc(C(=O)O/N=C(\N)c2ccccc2)cc1,.,39,-95,-93*,.
N=C1C(c2nc3ccccc3c(=O)[nH]2)=C(O)CN1CCc1ccccc1,60*,-4,3,2,0
CCCCCn1c(Sc2nc3ccccc3s2)nc2c1c(=O)[nH]c(=O)n2C,1,38,58*,37,-1
CCOC(=O)C1=C(C)Nc2ncnn2C1c1ccc2c(c1)OCO2 (stereo not given),0,-20,51*,32,0
Cc1cc(NCCCn2ccnc2)n2nc(C)c(-c3ccc(Cl)cc3)c2n1,98*,46,-6,-5,0
CCOC(=O)C1=C(C)NC2=C(C(=O)c3ccccc32)C1c1ccc([N+](=O)[O-])o1 (stereo not given),.,58*,11,5,.
COc1ccc(NC(=O)Cc2ccc(C)cc2)c([N+](=O)[O-])c1,91*,3,19,5,0
COCCN(C(=O)COC(=O)c1cc2ccccc2cc1O)c1c(N)n(Cc2ccccc2)c(=O)[nH]c1=O,.,-4,2,1,.
O=C(CCS(=O)(=O)c1ccc(F)cc1)Nc1nc(-c2ccccn2)cs1,.,-13,7,0,.
CC1=CC(C)(C)N(S(=O)(=O)c2ccc(F)cc2)c2ccccc21,48,-29,-2,-9,0
SMILES,L major viab,T cruzi repl,HSF1 activator,HSF1 inhib,Hsp70 activator
COc1ccc(S(=O)(=O)N2CCOCC2)cc1NC(=O)CN1CCC(Cc2ccccc2)CC1,99*,19,17,6,0
CN(C)CCCn1c(=O)n(CCc2ccccc2)c(=O)c2c3c(sc21)CCCCC3,.,61*,23,6,.
CCCCCC(=O)N1CCCC(c2nc(-c3ccc(OC)cc3)no2)C1 (stereo not given),7,8,14,4,0
CN(C)S(=O)(=O)c1cccc(C(=O)N=C2N=C3C=CC(Cl)=CN3Cc3ccccc32)c1,.,-17,60*,26,.
CCN(CC)c1ccc(-c2n[nH]c(=S)n2-c2ccccc2)cc1,0,-3,-3,10,0
Cc1ccc(-c2nc(-c3cccnc3)sc2CC(=O)Nc2ccc3nc(C)sc3c2)cc1,33,?,-56,-40,0
COc1ccccc1CN(C(=O)CCl)C(C(=O)NC1CCCCC1)c1ccncc1 (stereo not given),61*,.,.,.,0
COc1ccc(Nc2c3c(nc4ccc(C)cc24)CCC3)cc1,.,30,-7,8,.
COc1ccc(C(=O)Nc2ccc3c(c2)nc(CN2CCCC2)n3C)cc1,1,-14,-88,-86*,0
O=C1NC2(CCCCC2)Cc2ccccc21,3,-11,10,5,0
COC(=O)c1cc(=O)n(CCc2ccc(OC)c(OC)c2)c(=Nc2ccc(F)c(Cl)c2)s1,98*,48,-10,0,-1
c1ccc(COc2ccc3nocc3c2)cc1,.,-3,15,24,.
Cc1ccc(C2=NC3(CCCCC3)N=C2SCC(=O)Nc2ccc3c(c2)OCCO3)cc1,28,26,9,11,0
COc1ccccc1N(C)S(=O)(=O)c1ccc(C(=O)OCC(=O)N2CCCCCC2)cc1,100*,0,11,2,0
COc1ccc(CNC(=O)C(=O)NCC2CCCN2S(=O)(=O)c2cccs2)cc1 (stereo not given),.,18,7,1,.
Cc1ccc(C(=O)N/C(=C/c2ccc(-c3cccc([N+](=O)[O-])c3)o2)C(=O)NC(C)(C)C)cc1,82*,16,15,11,0
O=C1CN(C(=O)CSc2nc3ccccc3n2CCc2ccccc2)c2ccccc2N1,58*,3,12,1,0
Cc1oc2cc(Br)c(O)c(Br)c2c1-c1ccccc1,.,-11,26,19,.
COc1ccccc1CNC(=O)COC(=O)CCC(=O)c1cccs1,-6,-3,-43,-28,0
Cc1cc(C(=O)CSc2nnc3ccccn23)c(C)n1-c1ccccc1,14,14,-85,-81*,-1
Cn1c(C(=O)NCCN2CCN(Cc3ccccc3)CC2)cc2c(=O)n(C)c3ccccc3c21,.,9,-5,-8,.
CCOc1ccc(C2c3cc(OC)c(OC)cc3CC(=O)N2c2ccc(OC)cc2)cc1 (stereo not given),80*,-6,-2,0,0
O=C(CCN1CCC(c2ccccc2)C1)c1cccs1 (stereo not given),72*,1,19,2,0
COc1cccc(OCC(=O)NNC(=O)C(=O)Nc2ccc(OC)cc2OC)c1,.,2,-8,-6,.
Cc1ccc(C(c2nnnn2C(C)(C)C)N(Cc2ccco2)Cc2cccs2)cc1 (stereo not given),19,64*,-19,-20,0
SMILES,L major viab,T cruzi repl,HSF1 activator,HSF1 inhib,Hsp70 activator
C=CCNC(=O)c1c(Cl)nc(C)c([N+](=O)[O-])c1C,-5,7,-7,0,0
CCN(CC(=O)NCc1ccc(Cl)cc1)C(=O)COc1cccc(C(F)(F)F)c1,.,-1,-7,-1,.
O=[N+]([O-])c1ccc(Sc2ccccn2)nc1,.,3,5,-2,.
Cc1c(CCC(=O)NCCCn2ccnc2)c(=O)oc2cc3oc4c(c3cc12)CCCC4,.,45,-3,-11,.
CCOC(=O)c1cnn(-c2ccccc2)c1N,-5,-37,7,2,0
CCCCCC1(C)NC(=S)N(c2ccccc2)N1 (stereo not given),53*,2,23,-2,0
